Twelve compounds from ChEMBL document CHEMBL1129288, “Design and synthesis of non-peptide Ras CAAX mimetics as potent farnesyltransferase inhibitors” (J Med Chem, 1996) can be followed below.

One experiment addresses T1, Protein farnesyltransferase (Homo sapiens, UniProt P49354+P49356). The experiment in a line: Inhibition of human Burkitt lymphoma (Daudi) cell farnesyltransferase. As to conditions: target entry is the homologue from another species.
In general, IC50 refers to the concentration that gives 50% inhibition. Compound `N[C@@H](CS)CNc1ccc(-c2ccccc2C(=O)O)cc1` registered an IC50 of 0.543 µM.

Another experiment addresses Geranylgeranyl transferase type I (Homo sapiens, UniProt P49354+P53609). As to the kind of experiment: In vitro inhibition of Geranylgeranyl transferase type I. Type of experiment: protein-complex assay.
Conditions: not given
Put shortly: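 Partially purified GGTase I from human Burkitt lymphoma (Daudi) cells, incubated for 30 min at 37 °C.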
`Cc1cccc(-c2ccc(NC[C@@H](N)CS)cc2)c1` came in with an IC50 above 100 µM.

`COc1cc(NC[C@@H](N)CS)ccc1-c1cccc(C(=O)O)c1` gave an IC50 of 43.6 µM.

For the compound `N[C@@H](CS)CNc1ccc(-c2ccccc2C(=O)O)cc1`, the concentration for half-maximal inhibition (IC50) was determined as 140 µM.

Regarding `N[C@@H](CS)CNc1ccc(-c2cccc(C(=O)O)c2)cc1`, half-maximal inhibition (IC50) was put at 100 µM.

As to `COC(=O)c1cccc(-c2ccc(NC[C@@H](N)CS)cc2)c1`, the 50% inhibitory concentration (IC50) was above 100 µM.

As to `N[C@@H](CS)CNc1ccc(-c2ccccc2)cc1`, the 50% inhibitory concentration (IC50) was above 100 µM.

In turn, `N[C@@H](CS)C(=O)NCc1cccc(-c2cccc(C(=O)O)c2)c1` returned an IC50 above 100 µM.

`N[C@@H](CS)C(=O)Nc1ccc(-c2cccc(C(=O)O)c2)cc1` came in with an IC50 of 100 µM.

Compound `N[C@@H](CS)CNCc1cccc(-c2cccc(C(=O)O)c2)c1` registered a half-maximal inhibitory concentration (IC50) of 35 µM.

Compound `N[C@@H](CS)CNc1ccc(-c2ccc(C(=O)O)cc2)cc1` had a concentration for half-maximal inhibition (IC50) above 100 µM.

In the next experiment the target is T1, Protein farnesyltransferase. The experiment in a line: In vitro inhibition of Farnesyltransferase. Type of experiment: protein-complex assay.
Conditions: not given
Put shortly: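 Partially purified FTase from human Burkitt lymphoma (Daudi) cells, incubated with [³H]FPP and recombinant H-Ras-CVLS for 30 min at 37 °C.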
In turn, `Cc1cccc(-c2ccc(NC[C@@H](N)CS)cc2)c1` yielded an IC50 of 0.71 µM.

Regarding `COc1cc(NC[C@@H](N)CS)ccc1-c1cccc(C(=O)O)c1`, the half-maximal inhibitory concentration (IC50) worked out at 0.04 µM.

As to `N[C@@H](CS)CNc1ccc(-c2cccc(C(=O)O)c2)cc1`, 0.114 µM corresponded to half-maximal inhibition (IC50).

`COC(=O)c1cccc(-c2ccc(NC[C@@H](N)CS)cc2)c1` returned a 50% inhibitory concentration (IC50) of 0.917 µM.

The compound `CC[C@H](C)[C@H](NC(=O)[C@@H](NC(=O)[C@@H](N)CS)C(C)C)C(=O)N[C@@H](CCSC)C(=O)O` returned an IC50 of 0.2 µM.

`N[C@@H](CS)CNc1ccc(-c2ccccc2)cc1` showed an IC50 of 1.07 µM.

In the case of `N[C@@H](CS)C(=O)NCc1cccc(-c2cccc(C(=O)O)c2)c1`, half-maximal inhibition (IC50) was put at 100 µM.

`CSCC[C@H](NC(=O)c1ccc(NC(=O)[C@@H](N)CS)cc1)C(=O)O` had an IC50 of 0.15 µM.

Compound `N[C@@H](CS)C(=O)Nc1ccc(-c2cccc(C(=O)O)c2)cc1` gave an IC50 of 13.5 µM.

In the case of `N[C@@H](CS)CNCc1cccc(-c2cccc(C(=O)O)c2)c1`, the half-inhibitory concentration (IC50) came out at 11 µM.
